# Results as given in paper PMC4824005 (Nature structural & molecular biology, 2015).
# B1: EGF: EGF, used at 1ng/mL to stimulate MCF10A cells (protein, UniProt P01133 23-1207, looked up)
# Pro-epidermal growth factor: PQHWSCPEGTLAGNGNSTCVGPAPFLIFSHGNSIFRIDTEGTNYEQLVVDAGVSVIMDFHYNEKRIYWVDLERQLLQRVFLNGSRQERVCNIEKNVSGMAINWINEEVIWSNQQEGIITVTDMKGNNSHILLSALKYPANVAVDPVERFIFWSSEVAGSLYRADLDGVGVKALLETSEKITAVSLDVLDKRLFWIQYNREGSNSLICSCDYDGGSVHISKHPTQHNLFAMSLFGDRIFYSTWKMKTIWIANKHTGKDMVRINLHSSFVPLGELKVVHPLAQPKAEDDTWEPEQKLCKLRKGNCSSTVCGQDLQSHLCMCAEGYALSRDRKYCEDVNECAFWNHGCTLGCKNTPGSYYCTCPVGFVLLPDGKRCHQLVSCPRNVSECSHDCVLTSEGPLCFCPEGSVLERDGKTCSGCSSPDNGGCSQLCVPLSPVSWECDCFPGYDLQLDEKSCAASGPQPFLLFANSQDIRHMHFDGTDYGTLLSQQMGMVYALDHDPVENKIYFAHTALKWIERANMDGSQRERLIEEGVDVPEGLAVDWIGRRFYWTDRGKSLIGRSDLNGKRSKIITKENISQPRGIAVHPMAKRLFWTDTGINPRIESSSLQGLGRLVIASSDLIWPSGITIDFLTDKLYWCDAKQSVIEMANLDGSKRRRLTQNDVGHPFAVAVFEDYVWFSDWAMPSVMRVNKRTGKDRVRLQGSMLKPSSLVVVHPLAKPGADPCLYQNGGCEHICKKRLGTAWCSCREGFMKASDGKTCLALDGHQLLAGGEVDLKNQVTPLDILSKTRVSEDNITESQHMLVAEIMVSDQDDCAPVGCSMYARCISEGEDATCQCLKGFAGDGKLCSDIDECEMGVPVCPPASSKCINTEGGYVCRCSEGYQGDGIHCLDIDECQLGEHSCGENASCTNTEGGYTCMCAGRLSEPGLICPDSTPPPHLREDDHHYSVRNSDSECPLSHDGYCLHDGVCMYIEALDKYACNCVVGYIGERCQYRDLKWWELRHAGHGQQQKVIVVAVCVVVLVMLLLLSLWGAHYYRTQKLLSKNPKNPYEESSRDVRSRRPADTEDGMSSCPQPWFVVIKEHQDLKNGGQPVAGEDGQAADGSMQPTSWRQEPQLCGMGTEQGCWIPVSSDKGSCPQVMERSFHMPSYGTQTLEGGVEKPHSLLSANPLWQQRALDPPHQMELTQ
# modifications: Pro-epidermal growth factor
# Test system: Shc1 phosphorylated at Tyr239 and Tyr240 in MCF10A cells
# Experiment: Immunoblot of dual Shc1 phosphorylation in MCF10A cells
# Assay type: cell-based
# Conditions: 1ng/mL EGF, 3 min
# Method in brief: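 MCF10A cells (STR-authenticated, mycoplasma-free) were kept in HuMEC medium and held 16 h in growth-factor-free medium before pretreatment with test compound and EGF stimulation. Cells were lysed in RIPA buffer containing protease and phosphatase inhibitors. Lysates were separated by SDS-PAGE, transferred to nitrocellulose and immunoblotted with phospho-Shc and total Shc antibodies.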
molecule,measurement,value
B1,EGF-stimulated phosphorylation of Shc1 at both Tyr239 and Tyr240,significant phosphorylation of both Tyr239 and Tyr240 was detected
